Screens as filed in PubChem BioAssay.
Rev-erbA mod: modulators of Rev-erb alpha DNA binding, primary screen, biochemical, FITC-DNA, fluorescence polarization, uHTS; Nuclear receptor subfamily 1 group D member 1 (Homo sapiens), P20393; Rev-erbα–FITC-DNA binding, 90 min; actives 0.79% (n = 370,000); activity, % at 10 µM;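 active = activity above about 14%, limit read from the data; passing the limit was not always enough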;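 note: 0% = DMSO wells with 35 nM protein and 100% = DMSO wells with 750 nM protein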
Target sequence (P20393 whole entry, looked up): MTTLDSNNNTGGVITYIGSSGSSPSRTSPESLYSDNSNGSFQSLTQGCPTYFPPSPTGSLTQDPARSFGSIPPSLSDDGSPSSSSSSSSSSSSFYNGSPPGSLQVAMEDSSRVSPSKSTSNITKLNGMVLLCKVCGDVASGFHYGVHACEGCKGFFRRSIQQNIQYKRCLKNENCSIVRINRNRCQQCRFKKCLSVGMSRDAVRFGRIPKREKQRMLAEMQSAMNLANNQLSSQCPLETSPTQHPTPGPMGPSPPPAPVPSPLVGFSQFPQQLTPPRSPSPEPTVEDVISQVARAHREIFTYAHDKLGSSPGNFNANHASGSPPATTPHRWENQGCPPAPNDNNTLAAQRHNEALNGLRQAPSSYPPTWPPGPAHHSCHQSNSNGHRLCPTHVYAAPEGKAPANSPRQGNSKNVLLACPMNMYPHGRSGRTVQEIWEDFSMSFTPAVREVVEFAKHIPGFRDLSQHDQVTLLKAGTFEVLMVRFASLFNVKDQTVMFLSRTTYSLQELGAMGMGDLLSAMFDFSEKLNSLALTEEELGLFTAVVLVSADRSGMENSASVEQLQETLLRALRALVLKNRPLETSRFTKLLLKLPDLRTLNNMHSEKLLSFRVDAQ
MC4R antag cAMP: MC4R antagonists of cAMP signaling, primary screen, cell-based, TR-FRET, antagonist arm of biased-ligand search. MC4R-expressing cells, MTII-stimulated cAMP, LANCE TR-FRET. actives 0.48% (n = 360,000). inhibition, % at 6.5 µM. Melanocortin receptor 4 (Homo sapiens), P32245;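 active = inhibition above its plate's cutoff, the mean of tested wells on that plate plus 3 SD, cut at about 29% in these data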;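 note: 0% = Melanotan II alone and 100% = Melanotan II plus saturating MCL0020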
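Assay system: human MC4R-expressing U2OS cells; reagent: Melanotan II stimulation of cells; dosing: 6.5 µM single dose; timing: compound 30 min, challenge 1 h, detection 1 h; signal: TR-FRET cAMP assay; replicates: one well per compound, no replicates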
NR2E3 ag-1: NR2E3 agonists in two-hybrid cells, primary screen, cell-based, luminescence, CHO-S, Gal4-NCOR/VP16-NR2E3. Photoreceptor-specific nuclear receptor (Homo sapiens), Q9Y5X4. AID 602229, 2012. actives 0.35% (n = 360,000). inhibition of corepressor binding, % at 3.98 µM. luciferase;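 active = inhibition above the mean of all tested compounds plus 3 SD, cut at about 70% in these data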;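 note: 0% = DMSO with NR2E3 transfected cells and 100% = cells lacking NR2E3 construct; higher means lower luciferase signal from less NR2E3 corepressor binding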
MC4R ag barr: MC4R agonists recruiting beta-arrestin, primary screen, cell-based, luminescence, agonist arm of biased-ligand search; U2OS MC4R beta-arrestin complementation; percent of melanotan II response, DMSO zero; activation, % at 8.9 µM; actives 0.98% (n = 360,000);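 active = activation above a per-plate cutoff, the mean activation of sample wells on that plate plus 3 SD, cut at about 8% in these data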
PG9 binder: binders of HIV-1 gp120 antibody PG9, primary screen, biochemical, TR-FRET. TR-FRET gp120-PG9 antibody binding. inhibition, % at 6.7 µM. actives 0.43% (n = 360,000); in the data active = inhibition above about 8.5%
NR2E3 ag-2: inhibitors of NR2E3-RetCOR corepressor binding, primary screen, NR2E3 agonist project, biochemical, TR-FRET, GST-NR2E3, biotin-RetCOR; Photoreceptor-specific nuclear receptor (Homo sapiens), Q9Y5X4; 1536-well; inhibition of corepressor binding, % at 4.78 µM; actives 0.12% (n = 320,000);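 active = percent inhibition above the cutoff of mean plus 3 SD of all tested compounds, set per screening campaign, cut at about 20% in these data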;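 note: 0% = DMSO wells and 100% = biotin wells as full block of FRET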
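system = GST-tagged NR2E3 plus biotinylated RetCOR corepressor | input = 1.35 nM GST-NR2E3 | also added = 7 nM biotin-RetCOR | schedule = 5 h incubation at 4 °C | measured by = TR-FRET with europium anti-GST and streptavidin-D2, 340 nm excitation | read-out = percent loss of FRET ratio relative to control wells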
U2OS cAMP counter: nonselective cAMP signaling inhibitors, parental cells, counter-screen for MC4R biased antagonist project, cell-based, TR-FRET, U2OS, forskolin, triplicate; LANCE TR-FRET; inhibition, % at 6.5 µM; actives 26% (n = 1,600); shares compounds with MC4R antag cAMP;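 active = mean inhibition over triplicates above the low-control well mean plus 3 SD, set per campaign, cut at about 13% in these data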;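 note: signal is single emission at 671 nm which falls as cellular cAMP rises; 0% = forskolin-stimulated wells and 100% = buffer without forskolin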
MC4R cAMP antag: MC4R cAMP antagonists, retest, confirmation, cell-based, TR-FRET | shares compounds with MC4R antag cAMP | inhibition, % at 6.5 µM | actives 27% (n = 1,600) | MC4R-expressing cells, MTII-stimulated cAMP; in the data active = inhibition above about 29%;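 note: 0% = agonist stimulated wells alone and 100% = agonist stimulated wells plus saturating reference antagonist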
* hit, by the source's call; . = no result shown. Shown are actives, neighbours in structure and some others; about 2.7% of the full set was active somewhere.

SMILES | Rev-erbA mod | MC4R antag cAMP | NR2E3 ag-1 | MC4R ag barr | PG9 binder | NR2E3 ag-2 | U2OS cAMP counter | MC4R cAMP antag
Cc1cc2nc(-c3ccc(F)cc3)c(Cc3cccc(Cl)c3)n2c(C)c1Br | -9 | . | -10 | . | -3 | . | . | .
CCOc1ccc(CCNC(=O)CCS(=O)(=O)c2ccc(Br)cc2)cc1OCC | -3 | 29* | -27 | 1 | -2 | 0 | 0 | 10
O=C(O)Cn1nc2c3c(cccc3c1=O)-c1ccccc1-2 | 3 | 3 | 16 | 0 | 0 | 4 | . | .
CCc1cc(C(=O)c2ccc(C)cc2)c(NC(=O)CCl)s1 | 0 | 22 | 6 | -1 | -1 | 2 | . | .
O=C1CN(C(=O)CSc2nc(-c3ccc(Cl)cc3)cs2)c2ccccc2N1 | -1 | 31* | 14 | 2 | -2 | 1 | -4 | -18
Cc1ccc(S(=O)(=O)N(C)C)cc1NC(=O)Cn1c(CN2CCOCC2)nc2ccccc2c1=O | 3 | 36* | -16 | -3 | 1 | -2 | 0 | 6
O=C(/C=C/c1ccco1)NC(=S)Nc1cc(-c2nc3ccccc3s2)ccc1Cl | -1 | 34* | -119 | -1 | -12 | -2 | 4 | 15
O=C(Nc1nnc(SCc2ccc(F)cc2)s1)c1cnccn1 | 4 | 32* | -10 | 0 | -1 | 0 | -4 | -11
Oc1cccc(/C=N/Nc2cc(N3CCOCC3)nc(N3CCOCC3)n2)c1 | -1 | -9 | 21 | -2 | -1 | 0 | . | .
Cc1ccc(S(=O)(=O)N2CCN(C(=O)c3ccc(-n4cncn4)c([N+](=O)[O-])c3)CC2)cc1C | -2 | 4 | -4 | -5 | -2 | -1 | . | .
COc1cc(-c2cc(NC(C)=O)c3ncc(-c4ccc(C(C)=O)cc4)n3c2)cc(OC)c1OC | -2 | 29* | 1 | 8.7* | -2 | . | 1 | 12
COc1ccc(NC(=O)c2cccc(-n3c(C)ccc3C)c2)c(OC)c1 | 2 | 29* | -11 | -1 | 1 | 2 | 1 | -4
CSc1ccccc1C(=O)Nc1c(C)cccc1C | -3 | 32* | 20 | 2 | 1 | 1 | -2 | -11
COc1ccc(C2NC(C(=O)O)Cc3c2[nH]c2ccccc32)cc1CN1CCN(c2ccc(F)cc2)CC1 (centres undefined) | 3 | 30* | 9 | 0 | -1 | 3 | 0 | 3
Cc1ccnn1CCC(=O)N1CCCC(CCC(=O)NCc2ccccc2F)C1 (centres undefined) | -3 | 29* | -24 | 1 | -1 | -1 | 0 | 3
O=C1c2ccccc2C(=O)N1SC1CCCCC1 | 1 | 29* | 8 | 3 | 0 | 2 | 8 | 25
O=C(NCCCN1CCOCC1)C1CCN(S(=O)(=O)c2c(Cl)cccc2Cl)CC1 | -8 | 9 | -35 | -2 | 2 | 1 | . | .
CCN(CC)c1ccc(/C=N/NC(=O)Nc2ccccc2)cc1 | 6 | 7 | -80 | 0 | -5 | -5 | . | .
C=C1CC2(OC1=O)c1ccccc1CCc1ccccc12 | -1 | 32* | 4 | -2 | 1 | . | 39* | 24
COC(=O)N1C[C@H](OCc2ccccc2)[C@H]2C[C@@H]1c1ccccc1O2 | 4 | . | . | . | 1 | . | . | .
Cc1c(C(=O)N/N=C/c2cccc(O)c2)nnn1-c1nonc1N | -4 | 13 | -31 | -4 | -4 | 3 | . | .
COc1ccc(N2CCN(C(=O)c3csc4ccccc34)CC2)cc1 | 2 | -6 | 6 | 0 | 0 | 2 | . | .
COc1ccc(Cl)cc1NC(=O)CCn1cnc2ccccc2c1=O | -1 | -6 | -15 | -1 | 1 | 2 | . | .
Cc1c(OC(C)C(=O)NCc2ccncc2)ccc2c3c(c(=O)oc12)CCCC3 (centres undefined) | 5 | 7 | -24 | -2 | 0 | 0 | . | .
O=C(NCCCN1CCOCC1)C(=O)NCC1OCCN1S(=O)(=O)c1cc(F)ccc1F (centres undefined) | 0 | -2 | -3 | -3 | -3 | -1 | . | .
SMILES | Rev-erbA mod | MC4R antag cAMP | NR2E3 ag-1 | MC4R ag barr | PG9 binder | NR2E3 ag-2 | U2OS cAMP counter | MC4R cAMP antag
Cc1ccc(-n2c(SCC(=O)NCC3CCCO3)nc3ccccc3c2=O)cc1C (centres undefined) | 3 | -5 | -15 | -1 | 0 | -3 | . | .
CC1(C)CC(=O)C2=C(C1)OC1=C(C(=O)CC(C)(C)C1)C2c1ccc(O)cc1O | -1 | 74* | -3 | -4 | -1 | 1 | 50* | 52*
O=C(NCc1cccnc1)c1cc(C(=O)C2CC2)c[nH]1 | 4 | -2 | -1 | 1 | 0 | 1 | . | .
CCN=C1SC(CC(=O)NC(C)C)C(=O)N1CC (centres undefined) | 1 | 6 | -8 | 1 | 1 | 3 | . | .
CCCCN(C)C(=O)c1nc2ccccn2c1CN1CCN(C/C=C/c2ccccc2)CC1 | -2 | 35* | 5 | -1 | -2 | 3 | -3 | 4
COC(=O)c1ccc(NC(=O)c2ccc(NS(=O)(=O)c3cccc4cccnc34)cc2)cc1 | . | 30* | -1 | 2 | . | 1 | -1 | 2
CC(C)CNc1nc(N)c([N+](=O)[O-])c(NCC2CCCO2)n1 (centres undefined) | -7 | -1 | 16 | 1 | -2 | -1 | . | .
COC(=O)c1sc(NC(=O)COc2ccc(OC)cc2)nc1C | 10 | 13 | -32 | 0 | 8 | 2 | . | .
O=C(COC(=O)[C@H](Cc1ccccc1)NC(=O)c1ccco1)NCc1ccccc1 | -2 | 29* | 3 | -2 | -1 | -3 | 7 | 14
O=C(c1ccc([N+](=O)[O-])cc1)N(Cc1ccc(Br)cc1)N1C(=O)CCCC1=O | -5 | 44* | 29 | 9.1* | -4 | 3 | 17* | 12
CCCN(CCC)S(=O)(=O)c1ccc(Cl)c([N+](=O)[O-])c1 | 2 | 41* | 13 | -4 | -1 | 2 | 31* | 50*
